In ChEMBL document CHEMBL4715736, “Identification of anticancer agents based on the thieno[2,3-b]pyridine and 1H-pyrazole molecular scaffolds” (2016):

Tests used:
Format in all cases: functional
Details in all cases: read-out: Activity
UACC-257 = experiment: Growth inhibition of human UACC-257 cells assessed as cell growth at 10 uM incubated for 48 hrs by sulforhodamine B assay relative to control
Summary of the method: (§1)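 Run by the NCI Developmental Therapeutics Program as part of its 60-line human tumour panel. Each compound tested at a single 10 µM dose. Growth expressed as % relative to untreated control cells (100%).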

IGROV-1 = experiment: Growth inhibition of human IGROV-1 cells assessed as cell growth at 10 uM incubated for 48 hrs by sulforhodamine B assay relative to control
Summary of the method: (§2)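 Submitted to the NCI Developmental Therapeutics Program for the NCI60 human tumour cell line panel. First screen at a single 10 µM concentration. Read-out is growth relative to untreated control cells set at 100%.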

OVCAR-5 = experiment: Growth inhibition of human OVCAR-5 cells assessed as cell growth at 10 uM incubated for 48 hrs by sulforhodamine B assay relative to control; summary of the method: as §1
HCT-15 = experiment: Growth inhibition of human HCT-15 cells assessed as cell growth at 10 uM incubated for 48 hrs by sulforhodamine B assay relative to control; summary of the method: as §2
786-0 = experiment: Growth inhibition of human 786-0 cells assessed as cell growth at 10 uM incubated for 48 hrs by sulforhodamine B assay relative to control
Summary of the method: (§3)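 NCI Developmental Therapeutics Program NCI60 panel. Compounds that were active in the 10 µM one-dose screen went on to dose–response testing. Growth at each concentration is expressed relative to untreated control (100%). GI50 (concentration giving 50% of maximal inhibition of proliferation) and TGI (concentration giving total growth inhibition) were derived from the curves.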

MOLT-4 = experiment: Growth inhibition of human MOLT-4 cells assessed as cell growth at 10 uM incubated for 48 hrs by sulforhodamine B assay relative to control; summary of the method: as §2
UO-31 = experiment: Growth inhibition of human UO-31 cells assessed as cell growth at 10 uM incubated for 48 hrs by sulforhodamine B assay relative to control; summary of the method: as §1
MDA-MB-435 = experiment: Growth inhibition of human MDA-MB-435 cells assessed as cell growth at 10 uM incubated for 48 hrs by sulforhodamine B assay relative to control; summary of the method: as §2
SNB-75 = experiment: Growth inhibition of human SNB-75 cells assessed as cell growth at 10 uM incubated for 48 hrs by sulforhodamine B assay relative to control; summary of the method: as §1
HOP-62 = experiment: Growth inhibition of human HOP-62 cells assessed as cell growth at 10 uM incubated for 48 hrs by sulforhodamine B assay relative to control; summary of the method: as §2
HL-60(TB) = experiment: Growth inhibition of human HL-60(TB) cells assessed as cell growth at 10 uM incubated for 48 hrs by sulforhodamine B assay relative to control
Summary of the method: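 Screened by the NCI Developmental Therapeutics Program on its panel of 60 human tumour cell lines. Compounds were first tested at a single 10 µM dose, and compounds active there went to dose-response curves. Growth is expressed relative to untreated control (100%). GI50 (50% of maximal proliferation inhibition) and TGI (total growth inhibition) were derived from the dose-response data.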

A549 = experiment: Growth inhibition of human A549/ATCC cells assessed as cell growth at 10 uM incubated for 48 hrs by sulforhodamine B assay relative to control; summary of the method: as §3
SNB-19 = experiment: Growth inhibition of human SNB-19 cells assessed as cell growth at 10 uM incubated for 48 hrs by sulforhodamine B assay relative to control; summary of the method: as §1
M14 = experiment: Growth inhibition of human M14 cells assessed as cell growth at 10 uM incubated for 48 hrs by sulforhodamine B assay relative to control; summary of the method: as §2
ACHN = experiment: Growth inhibition of human ACHN cells assessed as cell growth at 10 uM incubated for 48 hrs by sulforhodamine B assay relative to control
Summary of the method: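 NCI Developmental Therapeutics Program NCI60 human tumour cell line panel, one-dose primary screen with every compound at 10 µM. Growth is expressed as % of untreated control cells (100%).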

OVCAR-4 = experiment: Growth inhibition of human OVCAR-4 cells assessed as cell growth at 10 uM incubated for 48 hrs by sulforhodamine B assay relative to control; summary of the method: as §1
COLO 205 = experiment: Growth inhibition of human COLO 205 cells assessed as cell growth at 10 uM incubated for 48 hrs by sulforhodamine B assay relative to control; summary of the method: as §3
RXF 393 = experiment: Growth inhibition of human RXF 393 cells assessed as cell growth at 10 uM incubated for 48 hrs by sulforhodamine B assay relative to control; summary of the method: as §1
OVCAR-3 = experiment: Growth inhibition of human OVCAR-3 cells assessed as cell growth at 10 uM incubated for 48 hrs by sulforhodamine B assay relative to control; summary of the method: as §1
NCI-H226 = experiment: Growth inhibition of human NCI-H226 cells assessed as cell growth at 10 uM incubated for 48 hrs by sulforhodamine B assay relative to control; summary of the method: as §2
MDA-MB-231 = experiment: Growth inhibition of human MDA-MB-231 cells assessed as cell growth at 10 uM incubated for 48 hrs by sulforhodamine B assay relative to control; summary of the method: as §2
SF-268 = experiment: Growth inhibition of human SF-268 cells assessed as cell growth at 10 uM incubated for 48 hrs by sulforhodamine B assay relative to control; summary of the method: as §1
SF-539 = experiment: Growth inhibition of human SF-539 cells assessed as cell growth at 10 uM incubated for 48 hrs by sulforhodamine B assay relative to control; summary of the method: as §1
SK-MEL-5 = experiment: Growth inhibition of human SK-MEL-5 cells assessed as cell growth at 10 uM incubated for 48 hrs by sulforhodamine B assay relative to control; summary of the method: as §1
Hs-578T = experiment: Growth inhibition of human Hs-578T cells assessed as cell growth at 10 uM incubated for 48 hrs by sulforhodamine B assay relative to control; summary of the method: as §2
K562 = experiment: Growth inhibition of human K562 cells assessed as cell growth at 10 uM incubated for 48 hrs by sulforhodamine B assay relative to control; summary of the method: as §2
SW-620 = experiment: Growth inhibition of human SW-620 cells assessed as cell growth at 10 uM incubated for 48 hrs by sulforhodamine B assay relative to control; summary of the method: as §1
Malme-3M = experiment: Growth inhibition of human Malme-3M cells assessed as cell growth at 10 uM incubated for 48 hrs by sulforhodamine B assay relative to control; summary of the method: as §2
PC-3 = experiment: Growth inhibition of human PC-3 cells assessed as cell growth at 10 uM incubated for 48 hrs by sulforhodamine B assay relative to control; summary of the method: as §1
NCI-H460 = experiment: Growth inhibition of human NCI-H460 cells assessed as cell growth at 10 uM incubated for 48 hrs by sulforhodamine B assay relative to control; summary of the method: as §2
HCT-116 = experiment: Growth inhibition of human HCT-116 cells assessed as cell growth at 10 uM incubated for 48 hrs by sulforhodamine B assay relative to control; summary of the method: as §2
SF-295 = experiment: Growth inhibition of human SF-295 cells assessed as cell growth at 10 uM incubated for 48 hrs by sulforhodamine B assay relative to control; summary of the method: as §1
DU-145 = experiment: Growth inhibition of human DU-145 cells assessed as cell growth at 10 uM incubated for 48 hrs by sulforhodamine B assay relative to control; summary of the method: as §3

Row | Structure (SMILES) | growth at 10 µM (UACC-257) [%] | growth at 10 µM (IGROV-1) [%] | growth at 10 µM (HCT-15) [%] | growth at 10 µM (786-0) [%] | growth at 10 µM (MOLT-4) [%] | growth at 10 µM (UO-31) [%] | growth at 10 µM (MDA-MB-435) [%] | growth at 10 µM (SNB-75) [%] | growth at 10 µM (HOP-62) [%] | growth at 10 µM (HL-60(TB)) [%] | growth at 10 µM (A549) [%] | growth at 10 µM (SNB-19) [%] | growth at 10 µM (M14) [%] | growth at 10 µM (OVCAR-4) [%] | growth at 10 µM (COLO 205) [%] | growth at 10 µM (RXF 393) [%] | growth at 10 µM (OVCAR-3) [%] | growth at 10 µM (NCI-H226) [%] | growth at 10 µM (MDA-MB-231) [%] | growth at 10 µM (SF-268) [%] | also measured
1 | COc1ccc(S(=O)(=O)n2ccc(-c3ccc4c(c3)CCC(C)(C)O4)n2)cc1 | 57.4 | 90.8 | 97.6 | 67.6 | 65.9 | 78.1 | 74.3 | 84 | 112 | 60 | 74 | 87.1 | 86.5 | 52.3 | 107 | 110 | 81.2 | 71.4 | 87.7 | 94.7 | growth at 10 µM (OVCAR-5): 109%; growth at 10 µM (ACHN): 104%; growth at 10 µM (SF-539): 103%; growth at 10 µM (SK-MEL-5): 42.6%; growth at 10 µM (Hs-578T): 97.8%; growth at 10 µM (K562): 55.6%; growth at 10 µM (SW-620): 90.3%; growth at 10 µM (Malme-3M): 110%; growth at 10 µM (PC-3): 78%; growth at 10 µM (NCI-H460): 75.4%; growth at 10 µM (HCT-116): 68.3%; growth at 10 µM (SF-295): 47.7%
2 | Cc1cc(C)cc(S(=O)(=O)n2ccc(-c3ccc4c(c3)CCC(C)(C)O4)n2)c1 | 89.6 | 105 | 82.3 | 82.8 | 91.4 | 75 | 93.8 | 87.2 | 116 | 99.8 | 80.8 | 94.6 | 82.7 | 67.3 | 103 | 77.3 | 87.8 | 66.8 | 93.5 | 88.3 | growth at 10 µM (OVCAR-5): 116%; growth at 10 µM (ACHN): 92.8%; growth at 10 µM (DU-145): 89.8%; growth at 10 µM (SF-539): 99.8%; growth at 10 µM (SK-MEL-5): 82.9%; growth at 10 µM (Hs-578T): 92.7%; growth at 10 µM (K562): 85.8%; growth at 10 µM (SW-620): 88.3%; growth at 10 µM (Malme-3M): 82.9%; growth at 10 µM (PC-3): 82.4%; growth at 10 µM (NCI-H460): 84.4%; growth at 10 µM (HCT-116): 77.8%; growth at 10 µM (SF-295): 85%
3 | CN1CCc2nc3sc(C(N)=O)c(N)c3c(-c3cccs3)c2C1 | 10 | 18 | 10 | 19 | 9 | 11 | 10 | -10 | 1 | -18 | 13 | 19 | 11 | 41 | -54 | -43 | -22 | 11 | 28 | 10 | growth at 10 µM (DU-145): 10%; growth at 10 µM (SF-539): -18%; growth at 10 µM (SK-MEL-5): -25%; growth at 10 µM (Hs-578T): 6%; growth at 10 µM (K562): 30%; growth at 10 µM (SW-620): 7%; growth at 10 µM (Malme-3M): 16%; growth at 10 µM (PC-3): 21%; growth at 10 µM (NCI-H460): 6%; growth at 10 µM (HCT-116): 6%; growth at 10 µM (SF-295): 10%
